Test results reported in ChEMBL document CHEMBL1131232, “New azole antifungals. 3. Synthesis and antifungal activity of 3-substituted-4(3H)-quinazolinones” (J Med Chem, 1998).
Values after ≈ are worked out from the molar mass of the structure shown.

Columns and labels:
[1] = In vitro antifungal activity against 6 filamentous fungi; type: functional; conditions: read-out: MIC
How it was run: (§1)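 Agar dilution on Kimmig's agar with 0.5% glycerol, using ATCC strains or clinical isolates. Drug stocks were 800 μg/mL in 50% ethanol, tested as 2-fold dilutions from 80 to 0.03 μg/mL. Inocula were 10⁵ cfu/mL. […] Geometric means took >80 as 160 and ≤0.03 as 0.03.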

Candida albicans [2] = assay: (§2) In vivo antifungal activity against murine candidosis model after peroral administration with 2.5 mg/kg at various time intervals. (percent protection for 100% mortality with fluconazole-treated group.); type: functional; conditions: route oral
How it was run: (§3)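 Groups of 10 male mice were infected iv with 0.2 mL of C. albicans at 2 to 8×10^7 cfu/mL. Drug was given orally as a suspension in 1% Tween + 0.2% carboxymethylcellulose at 1, 4 and 24 h post-infection; controls got vehicle only. Survival was scored on days 3, 5, 7 and 9. Read-out was % survival on the day all untreated controls died, or on the day all mice given fluconazole at the same dose died.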

Candida albicans [3] = assay: (§4) In vivo antifungal activity against murine candidosis model after peroral administration with 2.5 mg/kg at various time intervals. (percent protection for 100% mortality with untreated group); type: functional; conditions: route oral; how it was run: as §3
[4] = In vitro for antifungal activity against 10 yeasts; type: functional; conditions: read-out: MIC; how it was run: as §1
Mus musculus [5] = assay: In vivo antifungal activity against murine candidosis model after peroral administration with 0.5 mg/kg at various time intervals. (percent protection for 100% mortality with fluconazole-treated group.); type: functional; conditions: route oral; how it was run: as §3
Mus musculus [6] = assay: In vivo antifungal activity against murine candidosis model after peroral administration with 0.5 mg/kg at various time intervals. (percent protection for 100% mortality with untreated group); type: functional; conditions: route oral; how it was run: as §3
Mus musculus [7] = assay: as §2; type: functional; conditions: route oral; how it was run: as §3
Mus musculus [8] = assay: as §4; type: functional; conditions: route oral; how it was run: as §3
[9] = Half-life in rats after iv administration; type: ADME, organism-based; conditions: rat, in vivo
Candida albicans [10] = assay: The compound was tested in vitro for antifungal activity against Candida albicans.; type: functional; how it was run: as §1
Candida albicans [11] = assay: In vivo antifungal activity against murine candidosis model after peroral administration with 1 mg/kg at various time intervals. (percent protection for 100% mortality with fluconazole-treated group.); type: functional; conditions: route oral; how it was run: as §3
Candida albicans [12] = assay: In vivo antifungal activity against murine candidosis model after peroral administration with 1 mg/kg at various time intervals. (percent protection for 100% mortality with untreated group); type: functional; conditions: route oral; how it was run: as §3
Mus musculus [13] = assay: In vivo antifungal activity against murine candidosis model after peroral administration with 0.5 mg/Kg at various time intervals. (percent protection for 100% mortality with untreated group); type: functional; how it was run: as §3
Candida albicans [14] = assay: Tested in vivo for anti-candida activity in mice model 1 (dose:0.5 mg/kg, fluconazole-treated group); type: functional
Candida albicans [15] = assay: Tested in vivo for anti-candida activity in mice model 1 (dose: 0.5 mg/kg, untreated group).; type: functional
Mus musculus [16] = assay: In vivo antifungal activity against murine candidosis model after peroral administration with 0.5 mg/Kg at various time intervals. (percent protection for 100% mortality with fluconazole-treated group.); type: functional; how it was run: as §3
Mus musculus [17] = assay: In vivo antifungal activity against murine candidosis model after peroral administration with 1 mg/Kg at various time intervals. (percent protection for 100% mortality with untreated group); type: functional; how it was run: as §3

Compound	MIC [1]	Protection (Candida albicans [2])	Protection (Candida albicans [3])	MIC [4]	further results
C[C@@H](n1cnc2cc(Cl)ccc2c1=O)[C@](O)(Cn1ccnc1)c1ccc(F)cc1F	28 µg/mL (≈ 65 µM)	0%	0%	2 µg/mL (≈ 4.64 µM)	–
CCC(CC)n1ncn(-c2ccc(N3CCN(c4ccc5c(=O)n([C@H](C)[C@](O)(Cn6cncn6)c6ccc(F)cc6F)cnc5c4)CC3)cc2)c1=O	> 80 µg/mL	–	–	2.3 µg/mL (≈ 3.24 µM)	Protection (Mus musculus [5]): 0%; Protection (Mus musculus [6]): 20%
COc1cc2ncn([C@H](C)[C@](O)(Cn3cncn3)c3ccc(F)cc3F)c(=O)c2cc1OC	80 µg/mL (≈ 175 µM)	0%	0%	7.6 µg/mL (≈ 16.6 µM)	–
C[C@H](n1cnc2cc(Cl)ccc2c1=O)[C@@](O)(Cn1cncn1)c1ccc(F)cc1F	> 80 µg/mL	–	–	40 µg/mL (≈ 92.6 µM)	Protection (Mus musculus [7]): 0%; Protection (Mus musculus [8]): 0%
C[C@@H](n1cnc2cc(F)ccc2c1=O)[C@](O)(Cn1cncn1)c1ccc(F)cc1F	2.5 µg/mL (≈ 6.02 µM)	–	–	0.9 µg/mL (≈ 2.17 µM)	half-life [9]: 1.4 h; MIC (Candida albicans [10]): < 0.03 µg/mL; Protection (Candida albicans [11]): 0%; Protection (Candida albicans [12]): 0%; Protection (Mus musculus [13]): 0%
C[C@@H](n1ncn(-c2ccc(OCC(F)(F)C(F)F)cc2)c1=O)[C@](O)(Cn1cncn1)c1ccc(F)cc1F	8.9 µg/mL (≈ 16.4 µM)	–	–	2.6 µg/mL (≈ 4.79 µM)	Protection (Candida albicans [14]): 100%; Protection (Candida albicans [15]): 100%
C[C@@H](NC(=O)c1ccc(C(F)(F)F)cc1)[C@](O)(Cn1cncn1)c1ccc(F)cc1F	22 µg/mL (≈ 50 µM)	–	–	4.6 µg/mL (≈ 10.4 µM)	Protection (Candida albicans [14]): 100%; Protection (Candida albicans [15]): 100%
C[C@@H](n1cnc2cc(Cl)ccc2c1=O)[C@](O)(Cn1cncn1)c1ccccc1F	1.1 µg/mL (≈ 2.66 µM)	0%	20%	0.7 µg/mL (≈ 1.69 µM)	–
C[C@@H](n1cnc2c(Cl)cccc2c1=O)[C@](O)(Cn1cncn1)c1ccc(F)cc1F	45 µg/mL (≈ 104 µM)	0%	0%	2.5 µg/mL (≈ 5.79 µM)	–
COc1cccc2c(=O)n([C@H](C)[C@](O)(Cn3cncn3)c3ccc(F)cc3F)cnc12	> 80 µg/mL	0%	0%	10 µg/mL (≈ 23.4 µM)	–
C[C@@H](n1cnc2cc(Br)ccc2c1=O)[C@](O)(Cn1cncn1)c1ccc(F)cc1F	0.8 µg/mL (≈ 1.68 µM)	–	–	0.4 µg/mL (≈ 0.84 µM)	MIC (Candida albicans [10]): < 0.03 µg/mL; Protection (Candida albicans [11]): 0%; Protection (Candida albicans [12]): 30%; Protection (Mus musculus [16]): 0%
C[C@@H](n1cnc2cc(N(C)C)ccc2c1=O)[C@](O)(Cn1cncn1)c1ccc(F)cc1F	71 µg/mL (≈ 161 µM)	–	–	1.3 µg/mL (≈ 2.95 µM)	Protection (Candida albicans [11]): 0%; Protection (Mus musculus [17]): 0%
